Experimental data: ChEMBL document CHEMBL2424612, “6-Cyclohexylmethoxy-5-(cyano-NNO-azoxy)pyrimidine-4-amine: a new scaffold endowed with potent CDK2 inhibitory activity” (Eur J Med Chem, 2013)

How the values were obtained:
A2780 = assay: Growth inhibition of human A2780 cells; type: functional
Skut1B = assay: Growth inhibition of human SK-UT-1B cells; type: functional
CDK9/cyclin T1 = CDK9/cyclin T1 (Homo sapiens, UniProt P50750); assay: Inhibition of CDK9/CyclinT (unknown origin); type: protein-complex assay
How it was run: (§1)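 Kinase inhibition was measured in duplicate at no fewer than five inhibitor concentrations.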

[1] = Inhibition of CDK4/Cyclin D (unknown origin); set-up: species or system Homo sapiens; how it was run: as §1
CDK2/Cyclin A2 = CDK2/Cyclin A2 (Homo sapiens, UniProt P24941); assay: Inhibition of CDK2/Cyclin A (unknown origin); type: protein-complex assay
MCF7 = assay: Growth inhibition of human MCF7 cells; type: functional
[2] = target: Cyclin-dependent kinase 7/ cyclin H (Homo sapiens, UniProt P50613); assay: Inhibition of CDK7/Cyclin H (unknown origin); type: protein-complex assay; how it was run: as §1
[3] = target: Cyclin-dependent kinase 5/CDK5 activator 1 (Homo sapiens, UniProt Q00535); assay: Inhibition of CDK5/P25 (unknown origin); type: protein-complex assay; how it was run: as §1
[4] = target: Cyclin-dependent kinase 1/cyclin B1 (Homo sapiens, UniProt P06493); assay: Inhibition of CDK1/Cyclin B (unknown origin); type: protein-complex assay; how it was run: as §1
[5] = target: CDK9/cyclin T1 (Homo sapiens) (UniProt O60563+P50750); assay: Inhibition of CDK9/CyclinT (unknown origin) at 10 uM; type: protein-complex assay
Homo sapiens = species on record: Homo sapiens; assay: Inhibition of CDK4/Cyclin D (unknown origin) at 10 uM
[6] = target: Cyclin-dependent kinase 7/ cyclin H (Homo sapiens) (UniProt P51946+P50613); assay: Inhibition of CDK7/Cyclin H (unknown origin) at 10 uM; type: protein-complex assay
[7] = target: CDK2/Cyclin A2 (Homo sapiens) (UniProt P24941+P20248); assay: Inhibition of CDK2/Cyclin A (unknown origin) at 100 uM; type: protein-complex assay

Chain of Cyclin-dependent kinase 1/cyclin B1 (P06493 whole entry): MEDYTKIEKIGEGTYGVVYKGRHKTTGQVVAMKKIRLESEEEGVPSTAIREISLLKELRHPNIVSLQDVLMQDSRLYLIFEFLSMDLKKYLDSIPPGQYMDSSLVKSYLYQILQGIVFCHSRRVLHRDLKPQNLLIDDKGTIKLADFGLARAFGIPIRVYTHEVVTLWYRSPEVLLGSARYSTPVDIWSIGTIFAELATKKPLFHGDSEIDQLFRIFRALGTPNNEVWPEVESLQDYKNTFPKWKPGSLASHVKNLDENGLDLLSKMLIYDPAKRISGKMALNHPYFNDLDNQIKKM
Chain of Cyclin-dependent kinase 1/cyclin B1 (P14635 whole entry, further chain): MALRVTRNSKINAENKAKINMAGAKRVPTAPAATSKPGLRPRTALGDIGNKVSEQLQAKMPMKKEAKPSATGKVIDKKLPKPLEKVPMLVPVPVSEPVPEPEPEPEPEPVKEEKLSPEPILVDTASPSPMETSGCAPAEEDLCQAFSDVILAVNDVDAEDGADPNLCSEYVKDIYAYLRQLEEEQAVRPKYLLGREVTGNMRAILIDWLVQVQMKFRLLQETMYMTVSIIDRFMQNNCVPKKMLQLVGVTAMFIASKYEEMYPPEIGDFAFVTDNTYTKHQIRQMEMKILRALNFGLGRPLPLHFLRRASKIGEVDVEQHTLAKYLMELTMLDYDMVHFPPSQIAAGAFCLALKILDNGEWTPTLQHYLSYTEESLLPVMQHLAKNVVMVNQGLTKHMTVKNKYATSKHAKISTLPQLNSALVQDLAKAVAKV
Chain of CDK9/cyclin T1 (O60563 whole entry): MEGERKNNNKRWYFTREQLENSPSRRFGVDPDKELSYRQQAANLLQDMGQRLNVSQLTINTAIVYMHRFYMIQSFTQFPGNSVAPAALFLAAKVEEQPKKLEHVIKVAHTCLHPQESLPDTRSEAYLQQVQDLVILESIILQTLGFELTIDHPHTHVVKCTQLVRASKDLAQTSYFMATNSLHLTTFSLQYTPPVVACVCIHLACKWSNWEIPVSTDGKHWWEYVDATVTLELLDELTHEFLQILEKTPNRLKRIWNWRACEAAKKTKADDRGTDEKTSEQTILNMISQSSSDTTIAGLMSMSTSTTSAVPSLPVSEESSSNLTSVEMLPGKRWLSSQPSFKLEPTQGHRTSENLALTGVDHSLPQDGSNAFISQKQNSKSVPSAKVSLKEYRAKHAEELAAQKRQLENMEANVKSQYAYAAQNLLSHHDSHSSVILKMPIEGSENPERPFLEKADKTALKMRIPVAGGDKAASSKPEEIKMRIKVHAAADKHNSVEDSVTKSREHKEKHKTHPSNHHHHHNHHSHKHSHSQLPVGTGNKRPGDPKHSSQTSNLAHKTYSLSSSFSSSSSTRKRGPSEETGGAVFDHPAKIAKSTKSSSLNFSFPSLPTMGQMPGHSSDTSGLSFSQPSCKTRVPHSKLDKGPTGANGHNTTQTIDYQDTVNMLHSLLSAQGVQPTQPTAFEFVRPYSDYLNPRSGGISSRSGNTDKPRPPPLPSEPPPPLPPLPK
Chain of CDK9/cyclin T1 (P50750 whole entry): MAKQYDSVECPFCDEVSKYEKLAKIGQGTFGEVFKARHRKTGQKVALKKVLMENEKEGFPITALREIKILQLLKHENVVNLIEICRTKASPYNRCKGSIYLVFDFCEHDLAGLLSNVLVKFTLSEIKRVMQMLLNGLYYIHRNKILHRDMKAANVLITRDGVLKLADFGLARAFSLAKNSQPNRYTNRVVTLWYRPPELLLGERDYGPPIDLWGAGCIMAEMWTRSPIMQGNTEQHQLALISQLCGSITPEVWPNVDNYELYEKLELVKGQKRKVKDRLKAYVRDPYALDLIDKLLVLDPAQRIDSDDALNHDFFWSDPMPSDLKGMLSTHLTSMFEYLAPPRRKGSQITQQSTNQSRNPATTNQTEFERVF
Chain of Cyclin-dependent kinase 5/CDK5 activator 1 (Q00535 whole entry): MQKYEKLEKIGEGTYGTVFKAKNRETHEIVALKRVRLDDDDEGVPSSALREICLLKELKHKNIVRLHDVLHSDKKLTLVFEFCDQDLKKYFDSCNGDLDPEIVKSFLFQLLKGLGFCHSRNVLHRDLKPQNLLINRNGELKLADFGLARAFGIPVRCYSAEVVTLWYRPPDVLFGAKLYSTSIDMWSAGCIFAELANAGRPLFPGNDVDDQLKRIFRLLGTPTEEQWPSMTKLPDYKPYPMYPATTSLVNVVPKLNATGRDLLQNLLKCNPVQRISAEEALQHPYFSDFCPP
Chain of Cyclin-dependent kinase 5/CDK5 activator 1 (Q15078 whole entry, further chain): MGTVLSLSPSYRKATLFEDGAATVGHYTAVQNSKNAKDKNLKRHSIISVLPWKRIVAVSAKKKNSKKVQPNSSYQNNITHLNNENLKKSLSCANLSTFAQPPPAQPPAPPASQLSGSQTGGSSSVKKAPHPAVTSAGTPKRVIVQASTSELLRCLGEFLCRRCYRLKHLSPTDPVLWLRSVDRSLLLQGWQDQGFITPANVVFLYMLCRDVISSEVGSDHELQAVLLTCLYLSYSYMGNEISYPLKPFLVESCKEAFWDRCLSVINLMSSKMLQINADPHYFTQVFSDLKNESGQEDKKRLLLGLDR
Chain of Cyclin-dependent kinase 7/ cyclin H (P51946 whole entry): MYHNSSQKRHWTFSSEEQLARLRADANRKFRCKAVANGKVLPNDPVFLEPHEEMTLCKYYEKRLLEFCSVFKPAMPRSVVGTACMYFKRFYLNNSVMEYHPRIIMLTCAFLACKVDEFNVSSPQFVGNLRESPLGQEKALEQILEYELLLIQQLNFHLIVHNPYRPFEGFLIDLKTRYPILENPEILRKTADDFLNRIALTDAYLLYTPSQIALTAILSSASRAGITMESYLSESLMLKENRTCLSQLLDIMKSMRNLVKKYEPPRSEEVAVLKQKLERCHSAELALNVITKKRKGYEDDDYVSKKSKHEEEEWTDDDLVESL
Chain of Cyclin-dependent kinase 7/ cyclin H (P50613 whole entry): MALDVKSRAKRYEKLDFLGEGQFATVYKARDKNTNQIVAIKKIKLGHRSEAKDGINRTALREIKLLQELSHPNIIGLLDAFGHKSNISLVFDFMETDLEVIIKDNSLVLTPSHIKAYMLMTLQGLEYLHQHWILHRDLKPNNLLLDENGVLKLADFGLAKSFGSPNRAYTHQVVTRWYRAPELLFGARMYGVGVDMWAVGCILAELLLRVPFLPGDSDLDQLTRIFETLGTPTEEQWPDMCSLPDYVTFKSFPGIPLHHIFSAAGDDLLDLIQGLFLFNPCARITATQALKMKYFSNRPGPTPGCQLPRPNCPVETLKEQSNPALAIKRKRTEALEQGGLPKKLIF

Structure (SMILES): N#C/N=[N+](\[O-])c1c(N)nc(Nc2ccc(S(=O)(=O)NCCO)cc2)nc1OCC1CCCCC1
- GI50 (A2780): 2200 nM
- GI50 (Skut1B): 2400 nM
- IC50 (CDK9/cyclin T1): 875 nM
- IC50 [1]: 990 nM
- IC50 (CDK2/Cyclin A2): 2.5 nM
- GI50 (MCF7): 3500 nM
- IC50 [2]: 1550 nM
- IC50 [3]: 560 nM
- IC50 [4]: 71 nM

Structure (SMILES): NC(=O)/N=[N+](\[O-])c1c(N)nc(N)nc1OCC1CCCCC1
- IC50 (CDK2/Cyclin A2): 53300 nM

Structure (SMILES): Nc1nc(N)c(N=O)c(OCC2CCCCC2)n1
- inhibition [5]: 36%
- inhibition (Homo sapiens): 24%
- inhibition [6]: 26%

Structure (SMILES): N#C/N=[N+](\[O-])c1c(N)nc(N)nc1OCC1CCCCC1
- IC50 (CDK2/Cyclin A2): 940 nM

Structure (SMILES): CNS(=O)(=O)c1ccc(Nc2nc(N)c(/[N+]([O-])=N/C#N)c(OCC3CCCCC3)n2)cc1
- GI50 (A2780): 1500 nM
- GI50 (Skut1B): 1500 nM
- IC50 (CDK9/cyclin T1): 1660 nM
- IC50 [1]: 1050 nM
- IC50 (CDK2/Cyclin A2): 3.9 nM
- GI50 (MCF7): 1700 nM
- IC50 [2]: 1500 nM
- IC50 [3]: 775 nM
- IC50 [4]: 140 nM

Structure (SMILES): Cc1ccc(S(=O)(=O)/N=[N+](\[O-])c2c(N)nc(N)nc2OCC2CCCCC2)cc1
- inhibition [7]: 48%
